Assay results as given in ChEMBL document CHEMBL4251693, “Indolylmaleimide Derivative IM-17 Shows Cardioprotective Effects in Ischemia-Reperfusion Injury” (ACS Med Chem Lett, 2018).
Calls of active or inactive are those of the source. The rule behind the calls is not given here.

Tests used:
HL-60 [1] = test: Cytoprotective activity against H2O2-induced necrosis in human HL60 cells assessed as increase in cell viability at 10 uM incubated for 1 hr followed by H2O2 stimulation measured after 4 hrs in presence of caspase inhibitor Z-VAD by Alamar blue assay; assay type: functional, cell-based
Outline: (§1)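 HL-60 cells exposed to low-level H2O2 (30 μM, 4 h) with or without test agent (10 μM) or Z-VAD (100 μM). Viability read by AlamarBlue; morphology by phase-contrast imaging.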

HL-60 [2] = test: Cytoprotective activity against TBHP-induced necrosis in human HL60 cells assessed as increase in cell viability at 10 uM incubated for 1 hr followed by TBHP stimulation measured after 3 hrs by Alamar blue assay; assay type: functional, cell-based
Outline: (§2)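 HL-60 cells given a death inducer with or without test agent (10 μM) or Z-VAD (100 μM). Inducers were actinomycin D 1 μM for 6 h, camptothecin 1 μM for 6 h, etoposide 100 μM for 4 h, FasL 100 ng/mL for 18 h, H2O2 100 μM for 3 h, and TBHP 30 μM for 3 h. Viability read by AlamarBlue.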

HL-60 [3] = test: Cytoprotective activity against H2O2-induced necrosis in human HL60 cells assessed as increase in cell viability at 10 uM incubated for 1 hr followed by H2O2 stimulation measured after 3 hrs by Alamar blue assay; assay type: functional, cell-based; outline: as §2
HL-60 [4] = test: Cytoprotective activity against actinomycin D-induced apoptosis in human HL60 cells assessed as increase in cell viability at 10 uM incubated for 1 hr followed by actinomycin D stimulation measured after 6 hrs by Alamar blue assay; assay type: functional, cell-based; outline: as §2
HL-60 [5] = test: Cytoprotective activity against camptothecin-induced apoptosis in human HL60 cells assessed as increase in cell viability at 10 uM incubated for 1 hr followed by camptothecin stimulation measured after 6 hrs by Alamar blue assay; assay type: functional, cell-based; outline: as §2
HL-60 [6] = test: Cytoprotective activity against etoposide-induced apoptosis in human HL60 cells assessed as increase in cell viability at 10 uM incubated for 1 hr followed by etoposide stimulation measured after 4 hrs by Alamar blue assay; assay type: functional, cell-based; outline: as §2
HL-60 [7] = test: Cytoprotective activity against Fas ligand-induced apoptosis in human HL60 cells assessed as increase in cell viability at 10 uM incubated for 1 hr followed by Fas ligand stimulation measured after 18 hrs by Alamar blue assay; assay type: functional, cell-based; outline: as §2
HL-60 [8] = test: Cytoprotective activity against H2O2-induced necrosis in human HL60 cells assessed as increase in cell viability at 10 uM incubated for 1 hr followed by H2O2 stimulation measured after 4 hrs by Alamar blue assay; assay type: functional, cell-based; outline: as §1
HL-60 [9] = test: Cytoprotective activity against H2O2-induced apoptosis in human HL60 cells assessed as increase in cell viability at 10 uM incubated for 1 hr followed by H2O2 stimulation measured after 4 hrs in presence of caspase inhibitor Z-VAD by Alamar blue assay; assay type: functional, cell-based; outline: as §1
HL-60 [10] = test: Cytoprotective activity against H2O2-induced necrosis in human HL60 cells assessed as increase in cell viability at 10 uM incubated for 1 hr followed by H2O2 stimulation measured after 4 hrs by phase contrast microscopy; assay type: functional, cell-based; outline: as §1
HL-60 [11] = test: Cytoprotective activity against H2O2-induced necrosis in human HL60 cells assessed as increase in cell viability at 10 uM incubated for 1 hr followed by H2O2 stimulation measured after 4 hrs in presence of caspase inhibitor Z-VAD by phase contrast microscopy; assay type: functional, cell-based; outline: as §1
HL-60 [12] = test: Cytoprotective activity against H2O2-induced apoptosis in human HL60 cells assessed as increase in cell viability at 10 uM incubated for 1 hr followed by H2O2 stimulation measured after 4 hrs in presence of caspase inhibitor Z-VAD by phase contrast microscopy; assay type: functional, cell-based; outline: as §1
Jurkat [13] = test: Cytoprotective activity against FasL-induced necroptosis in human Jurkat cells assessed as increase in cell viability at 10 uM incubated for 1 hr followed by FasL stimulation measured after 20 hrs by Alamar blue assay; assay type: functional, cell-based
Outline: (§3)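 Jurkat necroptosis induced with FasL (100 ng/mL, 20 h) together with Z-VAD (100 μM) or cycloheximide (5 μM). Test agents were run at 10 μM alongside a necroptosis inhibitor at 30 μM. Viability read by AlamarBlue; morphology examined by phase-contrast imaging.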

Jurkat [14] = test: Cytoprotective activity against CHX-induced necroptosis in human Jurkat cells assessed as increase in cell viability at 10 uM incubated for 1 hr followed by CHX stimulation by Alamar blue assay; assay type: functional, cell-based; outline: as §3
Jurkat [15] = test: Cytoprotective activity against Z-VAD-induced necroptosis in human Jurkat cells assessed as increase in cell viability at 10 uM incubated for 1 hr followed by Z-VAD stimulation by Alamar blue assay; assay type: functional, cell-based; outline: as §3
Jurkat [16] = test: Cytoprotective activity against FasL-induced apoptosis in human Jurkat cells assessed as increase in cell viability at 10 uM incubated for 1 hr followed by FasL stimulation measured after 18 hrs by Alamar blue assay; assay type: functional, cell-based
Outline: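 Jurkat cells exposed to FasL (100 ng/mL, 18 h) with or without test agent (10 μM) or Z-VAD (100 μM). Viability measured by AlamarBlue and morphology by phase-contrast imaging.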

Jurkat [17] = test: Cytoprotective activity against FasL-induced necroptosis in human Jurkat cells assessed as increase in cell viability at 10 uM incubated for 1 hr followed by FasL stimulation measured after 20 hrs by phase contrast microscopy; assay type: functional, cell-based; outline: as §3
Jurkat [18] = test: Cytoprotective activity against CHX-induced necroptosis in human Jurkat cells assessed as increase in cell viability at 10 uM incubated for 1 hr followed by CHX stimulation by phase contrast microscopy; assay type: functional, cell-based; outline: as §3
Jurkat [19] = test: Cytoprotective activity against Z-VAD-induced necroptosis in human Jurkat cells assessed as increase in cell viability at 10 uM incubated for 1 hr followed by Z-VAD stimulation by phase contrast microscopy; assay type: functional, cell-based; outline: as §3
HL-60 [20] = test: Cytoprotective activity against H2O2-induced necrosis in human HL60 cells incubated for 1 hr followed by H2O2 stimulation by LDH release assay; assay type: functional, cell-based; conditions: HL-60, 1 h
Outline: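 Necrosis of HL-60 cells induced by H2O2 and quantified as lactate dehydrogenase release from the cytosol; IC50 derived.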

[21] = Stability in rat liver S9 fraction at 5 uM after 30 mins by HPLC method; assay type: ADME, subcellular; conditions: s9, 0.5 h
H9c2 [22] = test: Cytoprotective activity against TBHP-induced necrosis in rat H9c2 cells incubated for 4 hrs by LDH release assay; assay type: functional, cell-based; conditions: H9c2, 4 h
Outline: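 Rat cardiomyoblast H9c2 cells treated with TBHP (300 μM) with or without test compound; necrotic cell death quantified by LDH release assay.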

H9c2 [23] = test: Cytotoxicity against rat H9c2 cells at 30 uM; assay type: cell-based; conditions: h9c2, 30 µM
[24] = Solubility of the compound in water; assay type: physicochemical; conditions: buffer

Q: For `CCCCCNC1=C(c2cn(C)c3ccccc23)C(=O)N(C)C1=O`, which Activity (HL-60 [1]) is on record?
A: Active

Q: And the Activity (HL-60 [2])?
A: Active

Q: And the Activity (HL-60 [3])?
A: Active

Q: What about the Activity (HL-60 [4]) of the same compound?
A: inactive

Q: What about the Activity (HL-60 [5]) of the same compound?
A: inactive

Q: What about the Activity (HL-60 [6]) of the same compound?
A: inactive

Q: And the Activity (HL-60 [7])?
A: inactive

Q: And the Activity (HL-60 [8])?
A: Active

Q: What about the Activity (HL-60 [9]) of the same compound?
A: Active

Q: And the Activity (HL-60 [10])?
A: Active

Q: What about the Activity (HL-60 [11]) of the same compound?
A: Active

Q: And the Activity (HL-60 [12])?
A: Active

Q: And the Activity (Jurkat [13])?
A: inactive

Q: What about the Activity (Jurkat [14]) of the same compound?
A: inactive

Q: And the Activity (Jurkat [15])?
A: inactive

Q: What about the Activity (Jurkat [16]) of the same compound?
A: inactive

Q: And the Activity (Jurkat [17])?
A: inactive

Q: And the Activity (Jurkat [18])?
A: inactive

Q: And the Activity (Jurkat [19])?
A: inactive

Q: And the IC50 (HL-60 [20])?
A: 0.25 µM

Q: What about the Stability [21] of the same compound?
A: Unstable

Q: What about the IC50 (H9c2 [22]) of the same compound?
A: 3.9 µM

Q: And the Activity (H9c2 [23])?
A: Non-Toxic

Q: And the solubility [24]?
A: Insoluble
